Screens from PubChem BioAssay.
MC4R ag barr: human MC4R agonism via beta-arrestin | activation, % at 8.9 µM | actives 0.98% (n = 360,000) | P32245 | U2OS MC4R beta-arrestin complementation, luminescence; percent of melanotan II response, DMSO zero;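 active = activation above a per-plate cutoff, the mean activation of sample wells on that plate plus 3 SD, cut at about 8% in these data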
Target sequence (P32245 whole entry, looked up): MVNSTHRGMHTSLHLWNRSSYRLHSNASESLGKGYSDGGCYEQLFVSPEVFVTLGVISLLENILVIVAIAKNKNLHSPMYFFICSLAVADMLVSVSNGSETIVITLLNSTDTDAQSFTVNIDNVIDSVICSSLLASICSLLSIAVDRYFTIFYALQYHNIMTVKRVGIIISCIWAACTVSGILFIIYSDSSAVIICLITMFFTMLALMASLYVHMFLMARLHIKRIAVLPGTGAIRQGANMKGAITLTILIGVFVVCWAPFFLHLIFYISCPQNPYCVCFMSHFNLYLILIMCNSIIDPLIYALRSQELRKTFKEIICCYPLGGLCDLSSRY
MC4R antag cAMP: antagonists of human melanocortin 4 receptor (MC4R). P32245. MC4R-expressing cells, MTII-stimulated cAMP, LANCE TR-FRET. inhibition, % at 6.5 µM. actives 0.48% (n = 360,000). AID 540295;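 active = inhibition above its plate's cutoff, the mean of tested wells on that plate plus 3 SD, cut at about 29% in these data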;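 also: 0% = Melanotan II alone and 100% = Melanotan II plus saturating MCL0020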
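Assay system: human MC4R-expressing U2OS cells; reagent: Melanotan II stimulation of cells; dosing: 6.5 µM single dose; timing: compound 30 min, challenge 1 h, detection 1 h; signal: TR-FRET cAMP assay; replicates: one well per compound, no replicates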
B2AR ag: human beta-2 adrenergic receptor agonism by FAP; Am2.2-beta2AR cells, FAP receptor internalization, flow cytometry; response, % (concentration not given with the values); actives 0.43% (n = 340,000); AID 504454;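 active = response above a set limit, near 3 SD of response in nonfluorescent compounds, cut at about 42% in these data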
PfGluPho inh: PfG6PD (Plasmodium falciparum) enzyme inhibition | actives 0.78% (n = 350,000) | inhibition, % at 20 µM | PfGluPho enzyme, NADPH resazurin-diaphorase fluorescence;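 active = inhibition reaching at least a set limit at 20 µM in the primary screen, cut at about 59% in these data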;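 also: 0% = DMSO wells with substrate and 100% = DMSO wells lacking glucose-6-phosphate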
ABHD5-PLIN5 inh: ABHD5-PLIN5 protein interaction inhibition; inhibition, % at 4 µM; actives 0.78% (n = 360,000); Q00G26+Q8WTS1; Split G. princeps luciferase complementation, luminescence, 4 h;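 active = inhibition above the mean inhibition across every tested compound plus 3 SD, cut at about 22% in these data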;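 also: 0% = DMSO only wells and the 100% control is not disclosed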
The depositor's hits bear a star; x = no result shown; ! = a repeat was not active. Rows were chosen to be rich in hits. Some 3% of all compounds tested hit in one or more screens of this group.

SMILES	MC4R ag barr	MC4R antag cAMP	B2AR ag	PfGluPho inh	ABHD5-PLIN5 inh
O=c1oc2ccccc2cc1-c1nc2ccccc2o1	2	0	-10	-5	6
O=C1C=CC(=C(c2ccc(O)cc2)c2ccc(O)cc2)C=C1	-3	5	-3	4	78*
O=S(=O)(c1cnc(Cl)c(Br)c1)N1CCc2ccccc21	-1	19	56*	19	-2
CCCCNc1c(N)n(CC(C)C)c(=O)[nH]c1=O	-1	7	-18	21	-6
O=C(COc1cc2oc(=O)cc(-c3ccccc3)c2cc1Cl)NCc1ccccn1	-4	0	-7	-1	0
COc1ccc(-n2c(C)nnc2SCC(=O)Nc2ccccc2F)cc1	-1	4	9	29	3
CC(C)Cc1ccc(C(C)/C=C2/CCC(CN3CCCCC3)C2=O)cc1 (centres undefined)	2	17	25	36	23*
C=CC[C@@H](CC(=O)N(CCO)Cc1ccccc1)C(=O)N[C@H](COC(=O)[C@@H](CC=C)CC(=O)OC(C)(C)C)Cc1ccccc1	9.3*	8	0	23	10
O=S(=O)(c1ccc2oc(=S)[nH]c2c1)N1CCCCC1	-2	-5	-76	-21	2
Cn1c(=NC(=O)CS(=O)(=O)c2ccccc2)sc2cc([N+](=O)[O-])ccc21	-2	0	-3	-3	-4
COc1ccc(NC(=O)c2ccco2)cc1NC(=O)c1ccccc1F	9.4*	3	-6	0	2
CC(C)O/C(=N/S(=O)(=O)c1ccc(Cl)cc1)c1ccccc1	-1	7	-1	8	-7
COc1ccc(-n2nnnc2CNC(=O)c2ccc3c(c2)OCO3)cc1	-1	3	-3	2	7
CCOC(=O)c1cccc(NC(=O)COc2nsnc2N2CCOCC2)c1	1	-2	9	-10	3
COc1ccc(C(=O)COC(=O)CNC(=O)c2ccccc2)cc1F	-2	14	0	-2	-4
C#CCn1c(=NC(=O)c2ccc(S(=O)(=O)N3CCc4ccccc4C3)cc2)sc2cc(S(N)(=O)=O)ccc21	9.2*	-5	7	11	-1
CC(C)(C)C1CCc2onc(C(=O)Nc3ccc(F)cc3F)c2C1 (centres undefined)	8.3*	2	-3	14	-7
CCNc1ccc(Br)cc(C(=O)/C=C/c2ccc(Cl)cc2Cl)c1=O	-2	-3	-97	25	47*
CN1C=CC(C(C(N)=O)c2ccccc2)c2ccccc21 (centres undefined)	-1	7	x	-2	8
Cc1ccccc1OCC(=O)NCCCNC(=O)c1cccnc1	0	12	-12	10	4
Cc1ccc2c(cnn2C(=O)CCCC(=O)NCc2ccc(Cl)cc2)c1	8.6*	-6	16	10	4
COc1ccc(NC(=O)Nc2ccc(O)c3ccccc23)cc1	x	x	1	72*	x
Cc1cc(Cl)ccc1C(O)c1ncc(-c2ccc(F)cc2)[nH]1 (centres undefined)	2	6	x	x	-12
C/C(N)=C(/C#N)C(=O)COC(=O)c1cc(-c2ccc(Br)cc2)nc2ccccc12	8.4*!	24	4	18	1
COc1ccc(/C=N/Nc2nc(C)c([N+](=O)[O-])c(N(C)c3ccccc3)n2)cc1OC	20*	2	11	-6	0
SMILES	MC4R ag barr	MC4R antag cAMP	B2AR ag	PfGluPho inh	ABHD5-PLIN5 inh
CC(=O)Nc1ccc(NC(=O)CN(c2ccc(C34CC5CC(CC(C5)C3)C4)cc2)S(C)(=O)=O)cc1	11*	10	-9	3	-10
C=CC#CC[N+]1(CC#Cc2ccccc2)CCOCC1	7	0	72*	72*	7
Cc1cccc(C(=O)Nc2nnc(SCC(=O)Nc3ccc4c(c3)oc3ccccc34)s2)c1	9.4*	1	2	-12	1
O=[N+]([O-])c1cccc(C2=NC(c3ccccc3)CO2)c1 (centres undefined)	-1	6	-2	5	9
CO/N=C/NC(=O)c1c(OC)ccnc1Oc1cccc(C(F)(F)F)c1	-1	14	-4	10	-5
O=C/C=C/c1c(-c2ccccc2)cc2oc3ccccc3cc1-2	1	8	64*	22	2
